# Screens (PubChem BioAssay)
# The entries come from a sample that favours hits as a whole.
# PTEN del growth = suppresses growth of cells with PTEN deletion; HCT116 PTEN-null viability, CellTiter-Glo, 60 h; stronger effect = lower value; viability, % at 10 µM; 140,000 tested, 1.2% active;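 active = viability at or below a set limit, 4 SD under the median of all tested compounds, cut at about 3.7% in these data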;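 also: PTEN knockout HCT116 line with beta catenin targeted HCT116 as companion control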
# Lung fibro prol = blocks proliferation of human lung fibroblasts | LL 47 human lung fibroblast viability, ATP luminescence; stronger effect = lower value | viability, % at 10 µM | 85,000 tested, 1.1% active | AID 719;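 active = viability at or below 50% in the single dose screen; inactive = viability above 50%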;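 also: compound exposure lasted 72 h before the ATP readout; 100% = median luminescence of untreated cell-only wells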
#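 Material: human lung fibroblast line LL 47, low passage; Evaluation: viability percentage against median untreated-cell control; Buffer or medium: 15% FBS in IMEM; Incubation: 72 h compound exposure at 37 °C after overnight plating; Dosing: 0.1% DMSO in all compound wells; Measured by: CellTiter-Glo luminescence.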
# HCT116 bCat-KO = beta-catenin-lacking colon tumor cell growth suppression. HCT116 beta-catenin knockout viability, CellTiter-Glo, 60 h; stronger effect = lower value. viability, % at 10 µM. 140,000 tested, 1.5% active. AID 818;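 active = viability at or under a set limit, the compound median less 4 SD, cut at about 6% in these data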;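 also: 0% = Hyamine 1622 control at 20 µM and 100% = untreated cell control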
# H69AR growth 86K = blocks growth of human H69AR lung tumor cells. H69AR lung tumor viability, ATP luminescence, 72 h; stronger effect = lower value. viability, % at 10 µM. 85,000 tested, 6% active. AID 598;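 active = viability at or below 40%; inactive = viability above 40%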;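 also: multidrug resistant small cell line overexpressing MRP-1 efflux transporter; 100% = mean luminescence of untreated control wells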
# HUVEC inhibit = blocks proliferation of human endothelial cells; HUVEC proliferation, CellTiter-Glo luminescence, 72 h; stronger effect = lower value; viability, % at 10 µM (by protocol); 86,000 tested, 1.1% active;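 active = viability at or below 30%; inactive = viability above 30%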;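 also: 100% = median luminescence of DMSO-only cell control wells on each plate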
# * marks the source's active call; other numbers are inactive results; x = no result given.
SMILES,PTEN del growth,Lung fibro prol,HCT116 bCat-KO,H69AR growth 86K,HUVEC inhibit
CCOC(=O)c1ccc(-n2c(C)ccc2C)cc1,15,x,19,x,x
Cc1ccc(C(c2nnnn2Cc2ccccc2)N2CCN(Cc3ccccc3)CC2)cc1 (stereo not drawn),42,93,28,50,97
Cc1ccccc1NCc1ccc(O)c2ncccc12,11,93,12,72,84
Clc1ccc(-n2ncc3c(NCc4ccc5c(c4)OCO5)ncnc32)cc1,110,87,101,7.9*,73
O=C(/C=C/c1ccccc1F)c1ccoc1,8,x,5.3*,x,x
COc1ccc(OC(=O)c2cccc([N+](=O)[O-])c2)c(C(=O)/C=C/c2cccs2)c1,93,93,88,3.4*,53
Cc1cc(Cl)ccc1N=c1ssnc1Cl,58,101,13,2.2*,40
Cc1c(Cl)ccc2sc(NC(=O)CN3C(=O)c4ccccc4C3=O)nc12,0.5*,x,0.8*,x,x
Cc1nc(-n2ncc(C#N)c2N)c2c3c(sc2n1)CCC3,2.0*,96,84,80,66
CN(C)CCNC(=O)c1ccc(CS(=O)(=O)c2ccc(Br)cc2)o1,x,99,x,97,102
CC(C)(C)NC(=O)C(c1c[nH]c2ccccc12)N(C(=O)Cn1nnc(-c2ccc(F)cc2)n1)c1cccc(O)c1 (stereo not drawn),28,x,38,x,x
Cc1ccc(-c2cc3c(nn2)-c2ccccc2C3=O)cc1,x,47*,x,12*,58
O=C(CN1CCN(S(=O)(=O)c2ccc(F)cc2)CC1)Nc1ccc(Cl)c(C(F)(F)F)c1,46,88,62,9.0*,71
COC(=O)c1ccc2c(=O)n(Cc3ccc4c(c3)OCO4)c(SCC(=O)N3CCCC3)nc2c1,x,119,x,2.5*,88
CC(C)NC(=O)NC(=O)COC(=O)c1cccc(S(=O)(=O)N2CCCCC2)c1,100,x,85,x,x
CC(C)(C)c1nn(-c2ccccc2)c2[nH]c(=O)c(CNCc3ccc4c(c3)OCO4)cc12,11,63,13,1.1*,4.6*
Cc1oc(-c2ccc(Cl)cc2)nc1CN1CCC(C(=O)N2CCc3ccccc3C2)CC1,15,78,14,1.3*,34
COc1ccc(-n2c(SCc3ccc([N+](=O)[O-])cc3)nnc2-c2ccc(C)cc2)cc1,55,x,58,x,x
COc1ccc(Cl)cc1NC(=O)CN1C(=O)CCS(=O)(=O)c2ccccc21,83,101,85,29*,101
CCCn1c(=O)c2ccccc2n2c(Sc3nnnn3-c3ccccc3)nnc12,48,97,53,33*,94
CCCc1cc(=O)[nH]c(/N=C(/NC(=O)c2ccccc2)Nc2ccc3c(c2)OCCO3)n1,x,76,x,32*,55
COc1ccc(C)cc1NS(=O)(=O)c1ccc(NS(=O)(=O)c2ccc(NC(C)=O)cc2)cc1,98,98,98,94,93
CC(C)C1CC(CCNCc2ccc(N(C)C)cc2)(c2ccccc2)CCO1 (stereo not drawn),2.6*,x,2.3*,x,x
CCOc1ccc(N=CC2=C(O)CC(C)(C)CC2=O)cc1,97,93,91,40*,76
COc1cccc(Nc2nc(-c3ccc4c(c3)OCCO4)cs2)c1,34,96,29,37*,73
SMILES,PTEN del growth,Lung fibro prol,HCT116 bCat-KO,H69AR growth 86K,HUVEC inhibit
COc1ccc(Cl)cc1Nc1nc(C)cc(C)c1C(N)=O,90,66,90,92,95
COc1ccc(CNCCC(c2ccc(OC(C)C)cc2)C(C)C)cc1OC (stereo not drawn),1.3*,x,1.2*,x,x
COc1cccc(/C=N/NC(=O)c2ccccc2N(Cc2ccccc2)S(=O)(=O)c2ccccc2)c1OC,72,x,81,x,x
O=C(CSc1nnc(-c2ccccc2)n1Cc1ccco1)NCc1ccc2c(c1)OCO2,86,101,90,78,92
CC(=O)CCS(=O)(=O)c1ccc(Oc2ccc(S(=O)(=O)CCC(C)=O)cc2)cc1,78,11*,63,1.3*,94
CCCCOC(=O)Cn1c(=N)n(CCN2CCOCC2)c2ccccc21,x,105,x,95,101
Cc1ccc(Cn2c(=O)n(CCC(=O)NCc3ccc4c(c3)OCO4)c(=O)c3ccccc32)cc1,91,102,93,99,95
C=CCSc1nccc(-c2nn(-c3ccc(C)cc3)ccc2=O)n1,18,64,19,21*,59
CCCCC(=O)Nc1cc(C(=O)NCCc2ccccc2)ccc1Cl,79,x,75,x,x
Cc1ccc(C(C)C)c(OCC(=O)Nc2ccc3c(c2)nc(CN2CCCC2)n3C)c1,2.5*,91,3.4*,81,25*
N#C/C(=C(/O)COC(=O)c1ccc2c(c1)OCCO2)c1nc2ccccc2[nH]1,98,x,86,93,88
COc1ccc(-c2nc3c(c4nnc(SC(C)C(=O)Nc5ccccc5)n24)COC(C)(C)C3)cc1 (stereo not drawn),38,x,5.2*,x,x
Cc1ccc(C(=O)/C=C/c2ccc(F)cc2)o1,9,x,9,x,x
COC(=O)c1cc(=O)nc2sccn12,102,104,101,84,97
Cc1cccc(C)c1NC(=O)c1sc(Cl)nc1C,97,x,92,x,x
O=C(NC(=S)N(Cc1ccccc1)Cc1ccccc1)c1ccccc1F,54,x,40,x,x
COC(=O)c1ccc(/C=C(\C#N)C(=O)NC(C)c2ccccc2)cc1 (stereo not drawn),1.6*,x,3.7*,x,x
O=C(Oc1cccc2cccnc12)c1ccc(Br)o1,70,97,84,83,93
O=S(=O)(NC1=NCCCCC1)c1ccc2ccccc2c1,90,x,90,x,x
COc1ccc(-c2cc(C(=O)NCC(C)C)no2)cc1,106,106,98,86,110
Cc1[nH]c2ccccc2c1C1(O)C(=O)N(Cc2ccc3c(c2)OCO3)c2ccccc21 (stereo not drawn),9,80,13,14*,80
CC(C)n1c(SCC(=O)N2c3ccccc3CCc3ccccc32)nc2c1c(=O)n(C)c(=O)n2C,x,97,x,20*,43
CS(=O)(=O)N1CCCC(c2nc(-c3ccc(S(=O)(=O)NCc4ccccc4)cc3)no2)C1 (stereo not drawn),30,87,33,79,78
Cc1ccc(-n2c(Cl)c(Cl)nc(Cl)c2=O)cc1,2.5*,x,4.9*,x,x
CCOC(=O)c1cc2oc(C(c3nnnn3C3CCCCC3)N3CCOCC3)cc2[nH]1 (stereo not drawn),34,94,38,9.8*,75
O=C(CCCCCn1c(=S)[nH]c2cc3c(cc2c1=O)OCO3)N1CCN(C2CCCCC2)CC1,2.7*,4.8*,8,2.2*,49
N#Cc1c(C(F)(F)F)cc(-c2cccc(Cl)c2)[nH]c1=O,94,x,93,x,x
Cc1ccc2nc(SC(C(=O)c3ccccc3)c3ccccc3)nc(C)c2c1 (stereo not drawn),91,x,98,x,x
CCn1c(-c2ccccc2)ccc(C#N)c1=O,97,x,96,x,x
